Results gathered from unrelated publications.
Target: Mitogen-activated protein kinase kinase kinase kinase 3 (MAP4K3, Homo sapiens, UniProt Q8IVH8)
Residues used in one study (Q8IVH8 1-894): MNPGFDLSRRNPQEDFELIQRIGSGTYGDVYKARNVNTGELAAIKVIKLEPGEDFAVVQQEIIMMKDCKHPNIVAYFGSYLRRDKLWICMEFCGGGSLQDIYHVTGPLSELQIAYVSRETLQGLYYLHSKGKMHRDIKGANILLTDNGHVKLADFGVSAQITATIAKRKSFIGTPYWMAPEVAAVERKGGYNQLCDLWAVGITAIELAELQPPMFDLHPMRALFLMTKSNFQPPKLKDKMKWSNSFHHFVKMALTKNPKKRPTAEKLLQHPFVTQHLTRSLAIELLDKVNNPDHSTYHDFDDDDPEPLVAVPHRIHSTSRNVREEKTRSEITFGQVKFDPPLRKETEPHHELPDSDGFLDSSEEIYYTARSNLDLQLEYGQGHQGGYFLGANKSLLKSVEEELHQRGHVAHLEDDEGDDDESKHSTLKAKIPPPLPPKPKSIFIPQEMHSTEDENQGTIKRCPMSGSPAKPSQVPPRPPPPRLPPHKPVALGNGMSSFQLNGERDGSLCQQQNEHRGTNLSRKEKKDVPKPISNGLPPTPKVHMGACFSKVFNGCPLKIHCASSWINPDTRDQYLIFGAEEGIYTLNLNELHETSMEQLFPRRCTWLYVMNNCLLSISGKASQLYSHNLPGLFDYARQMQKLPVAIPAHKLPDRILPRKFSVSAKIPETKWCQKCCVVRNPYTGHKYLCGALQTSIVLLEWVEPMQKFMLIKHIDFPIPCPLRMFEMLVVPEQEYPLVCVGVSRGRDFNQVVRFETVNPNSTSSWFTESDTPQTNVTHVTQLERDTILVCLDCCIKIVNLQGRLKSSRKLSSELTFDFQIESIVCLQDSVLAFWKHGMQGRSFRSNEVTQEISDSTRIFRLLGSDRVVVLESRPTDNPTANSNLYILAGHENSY

The inhibition of `c1ccc(CNc2nc(N3CCOc4ccccc43)nc3c2CCCC3)cc1` is reported as 3.3% (target engagement in cells, inhibitor, chemoproteomics; 20 mM).
`CN1CC(Oc2cnc(C#N)cc2-c2ccn3nc(NC(=O)C4CC4)cc3c2)C1` gave an inhibition of -4% (enzyme activity, inhibitor; 1 µM).
`CCCCN(CCCC)C(=O)CN1C[C@H](c2cc(OC)c3c(c2)OCO3)[C@@H](C(=O)O)[C@@H]1CC(C)(C)CCC` gave a remaining binding of 100% (cell-free assay, competition with immobilised ligand; 1 µM).
For `FC(F)(F)Oc1cccc(-c2cnc3ccc(-c4ccncc4)nn23)c1`, the activity vs control was 54% (enzyme activity, inhibitor, radiometric; 1 µM).
`COc1cc(/C=C/C(=O)CC(=O)/C=C/c2ccc(O)c(OC)c2)ccc1O` has an activity vs control of 87% (enzyme activity, inhibitor; 1 µM).
For `Cc1ccc(C(=O)Nc2ccc(CN3CCN(C)CC3)c(C(F)(F)F)c2)cc1C#Cc1cnc2cccnn12`, the remaining activity was 89% (enzyme activity, inhibitor; 23.5 nM).
The remaining binding of `CNC(=O)c1ccc(Nc2ncc(C(F)(F)F)c(NCc3nccnc3N(C)S(C)(=O)=O)n2)cc1` is reported as 95% (cell-free assay, competition with immobilised ligand; 0.1 µM).
`COc1cc(Nc2cnc(C#N)c(O[C@H](C)CN(C)C)n2)ncc1-c1cnn(C)c1` gave a remaining activity of 45% (enzyme activity, inhibitor, radiometric; 1 µM).
The inhibition of `CCCCNc1ncc2c(-c3ccc(F)cc3)nn(C[C@H]3CC[C@H](N)CC3)c2n1` is reported as 44.6% (target engagement in cells, inhibitor, chemoproteomics; 20 mM).
The remaining binding of `CC(=O)c1c(NS(C)(=O)=O)c2cc(-c3ccc(Cl)cc3)c(-c3ccc(Cl)cc3Cl)nc2n(C)c1=O` is reported as 99% (cell-free assay, competition with immobilised ligand; 1 µM).
For `O=C(Nc1cnn(-c2csc(C(=O)NC3COC3)c2)c1)Nc1c(F)cccc1Cl`, the remaining activity was 100% (enzyme activity, inhibitor; 5 µM).
With `Cc1ccc(C(=O)NCc2ccsc2)cc1C#Cc1cn(C(C)C)c2ncnc(N)c12` the activity vs control was 54% (enzyme activity, inhibitor; 1 µM).
The remaining activity of `COc1cc(Cl)c(C(=O)N[C@@H](CN[C@H]2CC[C@@H](N)CC2)Cc2ccc(C#N)cc2)cc1-c1ccc(CN[C@H](C)c2ccc(C)cc2)o1` is reported as 98% (enzyme activity, inhibitor; 1 µM).
With `Nc1ncnc2occ(-c3ccc(NC(=O)Nc4cc(C(F)(F)F)ccc4F)cc3)c12` the remaining signal was 0.8% (cell-free assay, inhibitor; 20 µM).
With `Cc1sc(C(=O)NC2COC2)cc1-n1cc(NC(=O)Nc2c(F)cccc2Cl)cn1` the remaining activity was 118% (enzyme activity, inhibitor; 10 µM).
